From ChEMBL document CHEMBL1137218, “Long hydrocarbon chain ether diols and ether diacids that favorably alter lipid disorders in vivo” (J Med Chem, 2004)

What was measured:
Rattus norvegicus [1] = assay: Blood glucose levels in female obese rats two weeks post treatment at 3 mg/kg oral dose; pretreatment value = 117 mg/dL; type: functional
Rattus norvegicus [2] = assay: Serum Triglyceride levels in female obese rats one week post treatment at 100 mg/kg oral dose; pretreatment value = 746 mg/dL; type: functional
Rattus norvegicus [3] = assay: Serum Triglyceride levels in female obese rats two weeks post treatment at 10 mg/kg oral dose; pretreatment value = 943 mg/dL; type: functional
Rattus norvegicus [4] = assay: Serum NEFA levels in female obese rats two weeks post treatment at 100 mg/kg oral dose; pretreatment value = 1.1 mg/dL; type: functional
Rattus norvegicus [5] = assay: Blood glucose levels in female obese rats one week post treatment at 30 mg/kg oral dose; pretreatment value = 109 mg/dL; type: functional
Rattus norvegicus [6] = assay: Serum Triglyceride levels in female obese rats two weeks post treatment at 100 mg/kg oral dose; pretreatment value = 746 mg/dL; type: functional
Rattus norvegicus [7] = assay: Serum Triglyceride levels in female obese rats two weeks post treatment at 30 mg/kg oral dose; pretreatment value = 1240 mg/dL; type: functional
Rattus norvegicus [8] = assay: Serum HDL cholesterol levels in female obese rats two weeks post treatment at 10 mg/kg oral dose; pretreatment value = 56 mg/dL; type: functional
Rattus norvegicus [9] = assay: Serum HDL cholesterol levels in female obese rats two weeks post treatment at 30 mg/kg oral dose; pretreatment value = 42 mg/dL; type: functional
Rattus norvegicus [10] = assay: Blood glucose levels in female obese rats two weeks post treatment at 10 mg/kg oral dose; pretreatment value = 112 mg/dL; type: functional
Rattus norvegicus [11] = assay: Blood glucose levels in female obese rats two weeks post treatment at 30 mg/kg oral dose; pretreatment value = 109 mg/dL; type: functional
Rattus norvegicus [12] = assay: Serum HDL cholesterol levels in female obese rats two weeks post treatment at 100 mg/kg oral dose; pretreatment value = 59 mg/dL; type: functional
Rattus norvegicus [13] = assay: Serum NEFA levels in female obese rats one week post treatment at 3 mg/kg oral dose; pretreatment value = 1.2 mg/dL; type: functional
Rattus norvegicus [14] = assay: Insulin levels in female obese rats two weeks post treatment at 100 mg/kg oral dose; pretreatment value = 12.7 ng/mL; type: functional
Rattus norvegicus [15] = assay: Serum NEFA levels in female obese rats two weeks post treatment at 3 mg/kg oral dose; pretreatment value = 1.2 mg/dL; type: functional
Rattus norvegicus [16] = assay: Insulin levels in female obese rats one week post treatment at 30 mg/kg oral dose; pretreatment value = 9.3 ng/mL; type: functional
Rattus norvegicus [17] = assay: Insulin levels in female obese rats two weeks post treatment at 10 mg/kg oral dose; pretreatment value = 8.2 ng/mL; type: functional
Rattus norvegicus [18] = assay: Insulin levels in female obese rats two weeks post treatment at 3 mg/kg oral dose; pretreatment value = 12.9 ng/mL; type: functional
Rattus norvegicus [19] = assay: Insulin levels in female obese rats one week post treatment at 100 mg/kg oral dose; pretreatment value = 12.7 ng/mL; type: functional
Rattus norvegicus [20] = assay: Serum Non-HDL cholesterol levels in female obese rats one week post treatment at 3 mg/kg oral dose; pretreatment value = 21 mg/dL; type: functional
Procedure, shortened: (§1)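 Female obese Zucker fatty rats (10–12 weeks, 400–500 g), once-daily oral gavage in 20% EtOH/80% PEG-200 (v/v) for up to 14 days. Serum drawn after a 6 h fast, pre-dose and at days 7 and 14. Non-HDL cholesterol is serum total cholesterol times the percent area of the non-HDL peaks in a Superose 6HR gel-filtration profile with on-line cholesterol detection. n = 4 per dose.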

Rattus norvegicus [21] = assay: Serum Non-HDL cholesterol levels in female obese rats two weeks post treatment at 10 mg/kg oral dose; pretreatment value = 25 mg/dL; type: functional; procedure, shortened: as §1
Rattus norvegicus [22] = assay: Blood glucose levels in female obese rats two weeks post treatment at 3 mg/kg oral dose; pretreatment value = 115 mg/dL; type: functional
Rattus norvegicus [23] = assay: Serum Triglyceride levels in female obese rats one week post treatment at 10 mg/kg oral dose; pretreatment value = 1185 mg/dL; type: functional
Rattus norvegicus [24] = assay: Serum Triglyceride levels in female obese rats one week post treatment at 30 mg/kg oral dose; pretreatment value = 1004 mg/dL; type: functional
Rattus norvegicus [25] = assay: Serum Triglyceride levels in female obese rats two weeks post treatment at 3 mg/kg oral dose; pretreatment value = 1111 mg/dL; type: functional
Rattus norvegicus [26] = assay: Serum Triglyceride levels in female obese rats one week post treatment at 3 mg/kg oral dose; pretreatment value = 1111 mg/dL; type: functional
Rattus norvegicus [27] = assay: Serum Triglyceride levels in female obese rats two weeks post treatment at 10 mg/kg oral dose; pretreatment value = 1185 mg/dL; type: functional
Rattus norvegicus [28] = assay: Serum Triglyceride levels in female obese rats two weeks post treatment at 30 mg/kg oral dose; pretreatment value = 1004 mg/dL; type: functional
Rattus norvegicus [29] = assay: Serum HDL cholesterol levels in female obese rats two weeks post treatment at 10 mg/kg oral dose; pretreatment value = 61 mg/dL; type: functional
Rattus norvegicus [30] = assay: Serum HDL cholesterol levels in female obese rats two weeks post treatment at 30 mg/kg oral dose; pretreatment value = 49 mg/dL; type: functional
Rattus norvegicus [31] = assay: Serum Triglyceride levels in female obese rats two weeks post treatment at 100 mg/kg oral dose; pretreatment value = 1068 mg/dL; type: functional
Rattus norvegicus [32] = assay: Blood glucose levels in female obese rats two weeks post treatment at 10 mg/kg oral dose; pretreatment value = 110 mg/dL; type: functional
Rattus norvegicus [33] = assay: Serum NEFA levels in female obese rats one week post treatment at 10 mg/kg oral dose; pretreatment value = 1.4 mg/dL; type: functional
Rattus norvegicus [34] = assay: Serum NEFA levels in female obese rats one week post treatment at 30 mg/kg oral dose; pretreatment value = 1.2 mg/dL; type: functional
Rattus norvegicus [35] = assay: Serum NEFA levels in female obese rats two weeks post treatment at 3 mg/kg oral dose; pretreatment value = 1.1 mg/dL; type: functional
Rattus norvegicus [36] = assay: Serum NEFA levels in female obese rats one week post treatment at 100 mg/kg oral dose; pretreatment value = 1.2 mg/dL; type: functional
Rattus norvegicus [37] = assay: Insulin levels in female obese rats one week post treatment at 3 mg/kg oral dose; pretreatment value = 13.3 ng/mL; type: functional
Rattus norvegicus [38] = assay: Insulin levels in female obese rats one week post treatment at 100 mg/kg oral dose; pretreatment value = 8.6 ng/mL; type: functional
Rattus norvegicus [39] = assay: Serum NEFA levels in female obese rats two weeks post treatment at 10 mg/kg oral dose; pretreatment value = 1.4 mg/dL; type: functional
Rattus norvegicus [40] = assay: Insulin levels in female obese rats one week post treatment at 30 mg/kg oral dose; pretreatment value = 9 ng/mL; type: functional
Rattus norvegicus [41] = assay: Insulin levels in female obese rats two weeks post treatment at 30 mg/kg oral dose; pretreatment value = 9 ng/mL; type: functional
Rattus norvegicus [42] = assay: Serum Non-HDL cholesterol levels in female obese rats one week post treatment at 3 mg/kg oral dose; pretreatment value = 29 mg/dL; type: functional; procedure, shortened: as §1
Rattus norvegicus [43] = assay: Insulin levels in female obese rats two weeks post treatment at 100 mg/kg oral dose; pretreatment value = 8.6 ng/mL; type: functional
Rattus norvegicus [44] = assay: Blood glucose levels in female obese rats one week post treatment at 10 mg/kg oral dose; pretreatment value = 110 mg/dL; type: functional
Rattus norvegicus [45] = assay: Serum Non-HDL cholesterol levels in female obese rats two weeks post treatment at 10 mg/kg oral dose; pretreatment value = 33 mg/dL

CC(C)(CO)CCCCOCCCCC(C)(C)CO
Activity (Rattus norvegicus [1]): 119 mg/dL | Activity (Rattus norvegicus [2]): 174 mg/dL | Activity (Rattus norvegicus [3]): 706 mg/dL | Activity (Rattus norvegicus [4]): 0.83 mg/dL | Activity (Rattus norvegicus [5]): 140 mg/dL | Activity (Rattus norvegicus [6]): 219 mg/dL | Activity (Rattus norvegicus [7]): 324 mg/dL | Activity (Rattus norvegicus [8]): 134 mg/dL | Activity (Rattus norvegicus [9]): 222 mg/dL | Activity (Rattus norvegicus [10]): 117 mg/dL | Activity (Rattus norvegicus [11]): 123 mg/dL | Activity (Rattus norvegicus [12]): 263 mg/dL | Activity (Rattus norvegicus [13]): 1.7 mg/dL | Activity (Rattus norvegicus [14]): 12.8 ng/mL | Activity (Rattus norvegicus [15]): 1.5 mg/dL | Activity (Rattus norvegicus [16]): 14.2 ng/mL | Activity (Rattus norvegicus [17]): 9 ng/mL | Activity (Rattus norvegicus [18]): 9.9 ng/mL | Activity (Rattus norvegicus [19]): 14.5 ng/mL | Activity (Rattus norvegicus [20]): 26 mg/dL | Activity (Rattus norvegicus [21]): 43 mg/dL

CC(C)(CO)CCCCCOCCCCCC(C)(C)CO
Activity (Rattus norvegicus [22]): 114 mg/dL | Activity (Rattus norvegicus [23]): 1159 mg/dL | Activity (Rattus norvegicus [24]): 191 mg/dL | Activity (Rattus norvegicus [25]): 1116 mg/dL | Activity (Rattus norvegicus [26]): 1031 mg/dL | Activity (Rattus norvegicus [27]): 1420 mg/dL | Activity (Rattus norvegicus [28]): 424 mg/dL | Activity (Rattus norvegicus [29]): 110 mg/dL | Activity (Rattus norvegicus [30]): 138 mg/dL | Activity (Rattus norvegicus [31]): 167 mg/dL | Activity (Rattus norvegicus [32]): 119 mg/dL | Activity (Rattus norvegicus [33]): 1.3 mg/dL | Activity (Rattus norvegicus [34]): 0.89 mg/dL | Activity (Rattus norvegicus [35]): 1.5 mg/dL | Activity (Rattus norvegicus [36]): 1.2 mg/dL | Activity (Rattus norvegicus [37]): 12.2 ng/mL | Activity (Rattus norvegicus [38]): 3.5 ng/mL | Activity (Rattus norvegicus [39]): 1.5 mg/dL | Activity (Rattus norvegicus [40]): 12.4 ng/mL | Activity (Rattus norvegicus [41]): 10.4 ng/mL | Activity (Rattus norvegicus [42]): 26 mg/dL | Activity (Rattus norvegicus [43]): 4.4 ng/mL | Activity (Rattus norvegicus [44]): 100 mg/dL | Activity (Rattus norvegicus [45]): 53 mg/dL
